Test results as given in ChEMBL document CHEMBL1143164, “Synthesis and structure-activity relationships of ring-opened 17-hydroxywortmannins: potent phosphoinositide 3-kinase inhibitors with improved properties and anticancer efficacy” (J Med Chem, 2008).
Calls of active or inactive are those of the source. The calls are words filed in the database; no cut-off is given here.

What was measured:
LNCaP = experiment: Growth inhibition of human LNCap cells; format: functional, cell-based
[1] = biological target: Serine/threonine-protein kinase mTOR (Homo sapiens, UniProt P42345); experiment: Inhibition of mTOR
[2] = Half life in mouse at 5 mg/kg, iv; format: ADME, organism-based; parameters: dose 5 mg/kg, route intravenous; details: in vivo
How it was run: (§1)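 Nude mice received a single intravenous bolus of 5 mg/kg. Plasma levels of parent and the 11-deacetylated metabolite were followed over time to derive clearance, volume of distribution and half-life.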

[3] = biological target: T1, Phosphatidylinositol 4,5-bisphosphate 3-kinase catalytic subunit alpha isoform (Homo sapiens, UniProt P42336); experiment: Inhibition of PI3K expressed in Escherichia coli by microtiter plate-based fluorescence polarization assay
T1 sequence (P42336 whole entry, canonical isoform): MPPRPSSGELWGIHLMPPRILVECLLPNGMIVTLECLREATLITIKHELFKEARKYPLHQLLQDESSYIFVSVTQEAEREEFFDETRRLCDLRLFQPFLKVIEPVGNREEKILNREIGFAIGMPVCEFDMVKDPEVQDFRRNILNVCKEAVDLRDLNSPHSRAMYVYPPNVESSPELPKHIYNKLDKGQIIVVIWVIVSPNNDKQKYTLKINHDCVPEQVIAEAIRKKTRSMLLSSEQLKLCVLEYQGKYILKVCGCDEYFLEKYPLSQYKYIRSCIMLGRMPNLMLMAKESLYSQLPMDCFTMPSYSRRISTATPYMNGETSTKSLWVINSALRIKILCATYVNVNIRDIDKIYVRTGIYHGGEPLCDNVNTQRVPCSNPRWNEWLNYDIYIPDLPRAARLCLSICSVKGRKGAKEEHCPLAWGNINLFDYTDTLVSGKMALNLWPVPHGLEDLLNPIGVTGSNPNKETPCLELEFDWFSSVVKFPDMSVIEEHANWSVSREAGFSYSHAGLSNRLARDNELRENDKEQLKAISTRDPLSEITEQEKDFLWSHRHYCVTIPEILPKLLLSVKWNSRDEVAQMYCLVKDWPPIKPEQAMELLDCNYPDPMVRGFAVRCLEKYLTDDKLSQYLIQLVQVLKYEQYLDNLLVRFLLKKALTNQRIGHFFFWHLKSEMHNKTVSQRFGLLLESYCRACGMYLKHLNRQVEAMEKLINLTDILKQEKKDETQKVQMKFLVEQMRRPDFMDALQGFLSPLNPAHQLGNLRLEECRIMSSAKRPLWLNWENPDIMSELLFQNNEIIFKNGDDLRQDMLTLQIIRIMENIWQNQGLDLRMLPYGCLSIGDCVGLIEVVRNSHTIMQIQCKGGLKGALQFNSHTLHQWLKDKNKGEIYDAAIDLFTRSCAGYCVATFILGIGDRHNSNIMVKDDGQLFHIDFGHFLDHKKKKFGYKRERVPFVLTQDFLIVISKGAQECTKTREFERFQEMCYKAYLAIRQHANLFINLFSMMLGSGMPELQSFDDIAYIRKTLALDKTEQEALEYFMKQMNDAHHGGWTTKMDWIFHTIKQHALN
How it was run: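 Fluorescence polarization assay of PI3K activity with PIP2 substrate. Reactions contained 20 mM Hepes pH 7.5, 2 mM MgCl2, 0.05% CHAPS, 0.01% βME, 20 µM PIP2 and 25 µM ATP, and ran 15–30 min at room temperature. They were stopped with buffer holding 10 nM TAMRA-labeled probe and 40 nM GST-GRP1 (E. coli-expressed detector), then incubated 1–2 h before FP readout.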

[4] = Chemical stability at pH 7.4; format: physicochemical; details: buffer, read-out: Stability
How it was run: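 Compound was incubated with the dipeptide lysine-phenylalanine at pH 7.4. Half-life of amine adduct formation was measured.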

[5] = biological target: Vascular endothelial growth factor receptor 2 (Homo sapiens, UniProt P35968); experiment: Inhibition of KDR
[6] = Aqueous solubility of the compound; format: physicochemical
[7] = biological target: MAP kinase-activated protein kinase 2 (Homo sapiens, UniProt P49137); experiment: Inhibition of MK2
Chain of MAP kinase-activated protein kinase 2 (P49137 whole entry): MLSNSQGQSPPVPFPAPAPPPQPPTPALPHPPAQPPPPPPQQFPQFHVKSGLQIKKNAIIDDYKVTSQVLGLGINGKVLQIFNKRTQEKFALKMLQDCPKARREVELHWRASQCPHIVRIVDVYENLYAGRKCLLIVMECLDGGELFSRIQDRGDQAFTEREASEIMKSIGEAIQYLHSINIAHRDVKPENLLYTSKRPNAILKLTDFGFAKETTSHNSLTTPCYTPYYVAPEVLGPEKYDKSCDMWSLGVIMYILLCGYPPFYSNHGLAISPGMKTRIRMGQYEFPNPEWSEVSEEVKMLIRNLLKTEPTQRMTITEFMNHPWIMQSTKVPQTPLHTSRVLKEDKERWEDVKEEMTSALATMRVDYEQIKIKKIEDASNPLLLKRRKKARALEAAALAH

[8] = Antitumor activity against human U87MG cells xenografted mouse administered intravenously once a week for two weeks; format: functional, U-87MG ATCC; details: U-87 MG, iv, 336 h, read-out: MED
How it was run: (§2)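 Nude mice bearing U87MG glioma xenografts; compound in PBS given intravenously on the stated schedule for 2 weeks. Tumor growth was monitored twice a week, and tumor volume was determined by a previously described method. Efficacy was expressed as minimum efficacious dose.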

[9] = biological target: Ribosomal protein S6 kinase beta-1 (Homo sapiens, UniProt P23443); experiment: Inhibition of S6K1
Chain of Ribosomal protein S6 kinase beta-1 (P23443 whole entry, canonical isoform): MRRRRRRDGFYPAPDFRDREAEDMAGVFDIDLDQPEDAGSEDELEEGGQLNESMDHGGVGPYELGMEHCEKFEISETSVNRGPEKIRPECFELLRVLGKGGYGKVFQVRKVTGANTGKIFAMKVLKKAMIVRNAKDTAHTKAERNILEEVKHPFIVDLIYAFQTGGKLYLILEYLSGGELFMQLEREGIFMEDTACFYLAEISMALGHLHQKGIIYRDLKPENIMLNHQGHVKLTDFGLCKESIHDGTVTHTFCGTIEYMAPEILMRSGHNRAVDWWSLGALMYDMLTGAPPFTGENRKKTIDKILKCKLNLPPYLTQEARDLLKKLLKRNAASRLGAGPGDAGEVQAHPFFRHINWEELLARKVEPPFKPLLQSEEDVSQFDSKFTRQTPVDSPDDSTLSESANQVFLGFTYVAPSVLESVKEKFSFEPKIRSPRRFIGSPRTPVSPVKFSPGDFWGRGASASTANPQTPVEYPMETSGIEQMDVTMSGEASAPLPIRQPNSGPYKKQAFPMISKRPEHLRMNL

[10] = biological target: Phosphatidylinositol 4,5-bisphosphate 3-kinase catalytic subunit beta isoform (Homo sapiens, UniProt P42338); experiment: Inhibition of PI3Kbeta
How it was run: (§3)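 Fluorescence polarization assay using purchased PI3K enzyme. It was stopped with TAMRA-labeled probe (10 nM) plus GST-GRP1 (40 nM), incubated 1–2 h, and FP was read.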

[11] = biological target: T1, Phosphatidylinositol 4,5-bisphosphate 3-kinase catalytic subunit alpha isoform; experiment: Inhibition of PI3K mediated S6K phosphorylation in PTEN negative human U87MG cells at 30 ng/ml; format: cell-based; details: U-87MG ATCC
How it was run: (§4)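 PTEN-negative U87MG cells were plated in six-well plates for 24 h, then treated in growth medium for 6 h against a DMSO control. PI3K pathway phosphorylation was then assessed.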

[12] = Antitumor activity against human U87MG cells xenografted mouse administered intravenously twice a week for two weeks; format: functional, U-87MG ATCC; details: U-87 MG, iv, 336 h, read-out: MED; how it was run: as §2
[13] = biological target: Cyclin-dependent kinase 4 (Homo sapiens, UniProt P11802); experiment: Inhibition of CDK4
Chain of Cyclin-dependent kinase 4 (P11802 whole entry, canonical isoform): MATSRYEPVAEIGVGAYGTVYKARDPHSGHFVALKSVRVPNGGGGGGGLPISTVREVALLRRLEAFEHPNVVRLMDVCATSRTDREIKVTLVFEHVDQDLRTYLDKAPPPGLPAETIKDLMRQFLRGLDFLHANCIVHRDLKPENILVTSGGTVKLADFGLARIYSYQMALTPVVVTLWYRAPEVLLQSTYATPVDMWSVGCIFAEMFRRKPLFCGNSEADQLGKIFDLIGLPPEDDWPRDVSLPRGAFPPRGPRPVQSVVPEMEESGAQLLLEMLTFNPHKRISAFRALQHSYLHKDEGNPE

[14] = biological target: T1, Phosphatidylinositol 4,5-bisphosphate 3-kinase catalytic subunit alpha isoform; experiment: Inhibition of PI3K mediated AKT phosphorylation in PTEN negative human U87MG cells at 30 ng/ml; format: cell-based; details: U-87MG ATCC; how it was run: as §4
[15] = biological target: T2, Phosphatidylinositol 4,5-bisphosphate 3-kinase catalytic subunit delta isoform (Homo sapiens, UniProt O00329); experiment: Inhibition of PI3Kdelta; how it was run: as §3
T2 sequence (O00329 whole entry): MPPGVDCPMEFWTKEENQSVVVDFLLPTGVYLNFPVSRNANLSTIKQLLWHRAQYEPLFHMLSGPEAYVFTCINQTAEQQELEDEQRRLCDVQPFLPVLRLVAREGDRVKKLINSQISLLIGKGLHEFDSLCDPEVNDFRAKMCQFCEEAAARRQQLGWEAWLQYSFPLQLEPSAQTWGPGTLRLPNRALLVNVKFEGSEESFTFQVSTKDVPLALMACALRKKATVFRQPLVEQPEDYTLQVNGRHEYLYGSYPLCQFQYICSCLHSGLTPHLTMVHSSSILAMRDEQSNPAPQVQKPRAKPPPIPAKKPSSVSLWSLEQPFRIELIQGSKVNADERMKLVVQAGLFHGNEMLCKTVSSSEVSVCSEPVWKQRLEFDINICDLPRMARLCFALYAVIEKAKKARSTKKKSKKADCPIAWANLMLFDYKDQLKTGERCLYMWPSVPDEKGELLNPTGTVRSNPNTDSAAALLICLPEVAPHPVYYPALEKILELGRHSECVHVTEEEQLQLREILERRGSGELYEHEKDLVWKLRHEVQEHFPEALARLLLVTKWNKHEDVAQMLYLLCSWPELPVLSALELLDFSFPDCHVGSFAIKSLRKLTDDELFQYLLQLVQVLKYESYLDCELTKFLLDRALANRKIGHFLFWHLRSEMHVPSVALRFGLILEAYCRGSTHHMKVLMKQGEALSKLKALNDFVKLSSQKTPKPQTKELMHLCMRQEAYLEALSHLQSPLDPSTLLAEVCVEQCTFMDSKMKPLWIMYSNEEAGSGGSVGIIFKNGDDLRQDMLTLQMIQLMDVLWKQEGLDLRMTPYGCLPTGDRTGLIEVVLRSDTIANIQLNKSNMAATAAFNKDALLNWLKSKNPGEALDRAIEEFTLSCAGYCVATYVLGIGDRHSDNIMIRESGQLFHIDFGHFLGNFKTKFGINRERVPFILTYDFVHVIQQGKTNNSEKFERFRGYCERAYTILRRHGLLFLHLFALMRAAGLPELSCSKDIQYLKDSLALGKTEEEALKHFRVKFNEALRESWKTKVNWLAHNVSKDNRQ

[16] = biological target: RAC-alpha serine/threonine-protein kinase (Homo sapiens, UniProt P31749); experiment: Inhibition of AKT1
Chain of RAC-alpha serine/threonine-protein kinase (P31749 whole entry): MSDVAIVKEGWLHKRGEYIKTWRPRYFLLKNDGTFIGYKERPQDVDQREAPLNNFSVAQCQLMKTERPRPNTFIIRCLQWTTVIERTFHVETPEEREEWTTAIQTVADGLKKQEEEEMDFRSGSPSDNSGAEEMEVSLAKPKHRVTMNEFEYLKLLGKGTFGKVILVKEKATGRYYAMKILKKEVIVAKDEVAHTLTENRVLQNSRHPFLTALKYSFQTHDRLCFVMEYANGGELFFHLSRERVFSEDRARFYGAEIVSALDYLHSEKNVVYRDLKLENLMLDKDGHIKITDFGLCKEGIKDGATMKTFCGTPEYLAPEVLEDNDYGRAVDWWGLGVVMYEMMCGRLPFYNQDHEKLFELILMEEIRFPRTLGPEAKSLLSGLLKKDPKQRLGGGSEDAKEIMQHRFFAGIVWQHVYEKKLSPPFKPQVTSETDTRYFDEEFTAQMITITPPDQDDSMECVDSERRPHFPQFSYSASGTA

[17] = biological target: T3, Inhibitor of nuclear factor kappa-B kinase subunit beta (Homo sapiens, UniProt O14920); experiment: Inhibition of IKK-beta
T3 sequence (O14920 whole entry): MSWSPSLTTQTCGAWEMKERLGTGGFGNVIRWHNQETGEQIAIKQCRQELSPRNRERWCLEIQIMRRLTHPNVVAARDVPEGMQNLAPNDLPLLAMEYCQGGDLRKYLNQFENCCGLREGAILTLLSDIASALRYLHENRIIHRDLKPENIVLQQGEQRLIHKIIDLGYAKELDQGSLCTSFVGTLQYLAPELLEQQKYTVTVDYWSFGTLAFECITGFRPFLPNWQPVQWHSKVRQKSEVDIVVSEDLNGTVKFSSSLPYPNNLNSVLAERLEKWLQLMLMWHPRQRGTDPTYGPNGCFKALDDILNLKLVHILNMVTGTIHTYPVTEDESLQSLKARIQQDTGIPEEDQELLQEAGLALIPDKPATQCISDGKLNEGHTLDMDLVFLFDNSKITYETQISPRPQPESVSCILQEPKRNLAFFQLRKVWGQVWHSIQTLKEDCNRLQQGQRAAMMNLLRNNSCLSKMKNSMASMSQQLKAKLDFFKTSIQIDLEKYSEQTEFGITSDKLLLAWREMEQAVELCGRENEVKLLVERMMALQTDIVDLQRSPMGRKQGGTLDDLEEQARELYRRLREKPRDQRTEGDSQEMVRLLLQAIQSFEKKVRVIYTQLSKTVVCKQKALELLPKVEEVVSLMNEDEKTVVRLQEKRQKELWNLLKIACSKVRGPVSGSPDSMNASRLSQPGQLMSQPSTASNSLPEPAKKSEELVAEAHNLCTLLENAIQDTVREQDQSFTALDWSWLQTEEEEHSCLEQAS

[18] = biological target: Phosphatidylinositol 4,5-bisphosphate 3-kinase catalytic subunit gamma isoform (Homo sapiens, UniProt P48736); experiment: Inhibition of PI3Kgamma; how it was run: as §3
[19] = Clearance in mouse at 5 mg/kg, iv; format: ADME, organism-based; parameters: dose 5 mg/kg, route intravenous; details: in vivo; how it was run: as §1
[20] = biological target: Mitogen-activated protein kinase kinase kinase 8 (Homo sapiens, UniProt P41279); experiment: Inhibition of Tpl2
Chain of Mitogen-activated protein kinase kinase kinase 8 (P41279 whole entry): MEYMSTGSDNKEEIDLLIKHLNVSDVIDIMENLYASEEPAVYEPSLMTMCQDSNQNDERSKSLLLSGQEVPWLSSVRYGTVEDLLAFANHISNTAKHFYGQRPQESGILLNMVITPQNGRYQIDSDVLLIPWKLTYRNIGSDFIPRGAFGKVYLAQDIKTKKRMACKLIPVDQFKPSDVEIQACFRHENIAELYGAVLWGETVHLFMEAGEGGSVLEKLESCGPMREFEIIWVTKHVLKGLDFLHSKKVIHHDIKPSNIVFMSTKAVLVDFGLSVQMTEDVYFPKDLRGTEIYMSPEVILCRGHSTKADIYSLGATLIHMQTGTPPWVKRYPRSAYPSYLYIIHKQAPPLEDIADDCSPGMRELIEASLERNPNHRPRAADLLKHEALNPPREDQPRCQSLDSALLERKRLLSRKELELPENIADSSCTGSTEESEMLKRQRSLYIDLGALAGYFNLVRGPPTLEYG

[21] = Inhibition of IGFR
[22] = Inhibition of GSK3
[23] = biological target: Dual specificity mitogen-activated protein kinase kinase 1 (Homo sapiens, UniProt Q02750); experiment: Inhibition of MEK1
Chain of Dual specificity mitogen-activated protein kinase kinase 1 (Q02750 whole entry): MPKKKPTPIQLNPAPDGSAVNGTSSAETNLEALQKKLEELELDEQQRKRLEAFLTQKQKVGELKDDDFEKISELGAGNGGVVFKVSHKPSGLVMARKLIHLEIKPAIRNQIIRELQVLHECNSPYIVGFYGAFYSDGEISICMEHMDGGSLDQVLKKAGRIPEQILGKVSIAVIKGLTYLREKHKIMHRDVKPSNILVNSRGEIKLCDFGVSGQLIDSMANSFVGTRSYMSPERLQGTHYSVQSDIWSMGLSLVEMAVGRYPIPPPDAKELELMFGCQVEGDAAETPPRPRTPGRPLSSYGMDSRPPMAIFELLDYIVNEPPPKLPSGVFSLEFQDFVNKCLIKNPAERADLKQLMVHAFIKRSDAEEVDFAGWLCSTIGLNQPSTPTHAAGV

[24] = Volume of distribution in mouse at 5 mg/kg, iv; format: ADME, organism-based; parameters: dose 5 mg/kg, route intravenous; details: in vivo, read-out: Vdss; how it was run: as §1
[25] = biological target: Tyrosine-protein kinase Lyn (Homo sapiens, UniProt P07948); experiment: Inhibition of LYN
Chain of Tyrosine-protein kinase Lyn (P07948 whole entry): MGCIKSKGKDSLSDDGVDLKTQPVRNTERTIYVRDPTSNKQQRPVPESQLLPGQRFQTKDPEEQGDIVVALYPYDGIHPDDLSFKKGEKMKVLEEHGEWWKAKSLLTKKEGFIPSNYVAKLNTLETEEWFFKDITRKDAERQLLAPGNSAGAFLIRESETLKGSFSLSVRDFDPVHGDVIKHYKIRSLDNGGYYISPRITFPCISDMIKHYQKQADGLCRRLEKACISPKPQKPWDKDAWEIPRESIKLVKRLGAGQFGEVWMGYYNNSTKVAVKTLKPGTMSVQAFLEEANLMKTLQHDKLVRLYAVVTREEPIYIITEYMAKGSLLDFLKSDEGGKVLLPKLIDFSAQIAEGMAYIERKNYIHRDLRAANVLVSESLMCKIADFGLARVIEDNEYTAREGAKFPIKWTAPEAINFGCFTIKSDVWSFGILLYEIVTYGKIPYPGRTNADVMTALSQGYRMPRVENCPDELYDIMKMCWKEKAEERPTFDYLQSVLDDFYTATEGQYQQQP

[26] = Antitumor activity against human U87MG cells xenografted mouse administered intravenously thrice a week for two weeks; format: functional, U-87MG ATCC; details: U-87 MG, iv, 336 h, read-out: MED
How it was run: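 Nude mice bearing U87MG glioma xenografts; dosed iv in PBS at the stated doses and schedules for 2 weeks. Tumor growth was monitored twice weekly, and tumor volume was determined by a previously described method.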

[27] = biological target: Tyrosine-protein kinase BTK (Homo sapiens, UniProt Q06187); experiment: Inhibition of BTK
Chain of Tyrosine-protein kinase BTK (Q06187 whole entry): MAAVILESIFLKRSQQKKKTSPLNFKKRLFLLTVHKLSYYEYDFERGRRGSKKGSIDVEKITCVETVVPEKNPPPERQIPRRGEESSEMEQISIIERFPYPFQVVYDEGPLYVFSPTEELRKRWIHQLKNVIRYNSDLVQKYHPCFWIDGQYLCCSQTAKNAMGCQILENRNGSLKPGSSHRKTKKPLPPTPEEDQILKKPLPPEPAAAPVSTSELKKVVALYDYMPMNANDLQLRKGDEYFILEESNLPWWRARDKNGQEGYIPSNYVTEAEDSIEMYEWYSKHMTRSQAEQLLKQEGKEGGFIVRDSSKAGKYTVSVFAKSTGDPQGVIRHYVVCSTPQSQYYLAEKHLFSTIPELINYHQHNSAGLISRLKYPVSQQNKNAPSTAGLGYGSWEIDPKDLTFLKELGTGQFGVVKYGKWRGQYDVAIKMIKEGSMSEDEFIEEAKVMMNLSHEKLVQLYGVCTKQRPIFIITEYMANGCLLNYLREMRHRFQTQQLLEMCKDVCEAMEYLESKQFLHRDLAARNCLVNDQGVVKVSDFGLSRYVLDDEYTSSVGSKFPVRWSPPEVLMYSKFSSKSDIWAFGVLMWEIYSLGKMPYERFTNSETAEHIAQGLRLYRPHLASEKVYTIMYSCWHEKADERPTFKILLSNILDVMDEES

COC[C@H]1OC(=O)c2coc3c2[C@@]1(C)C1=C(C3=O)[C@@H]2CC[C@H](O)[C@@]2(C)C[C@H]1OC(C)=O
IC50 (LNCaP): 1460 nM | IC50 [1]: 193 nM | half-life [2]: 4 min | IC50 [3]: 2.7 nM | half-life [4]: 4 min

COC[C@H]1OC(=O)/C(=C/N(C)CCCN(C)C)C2=C(O)C(=O)C3=C([C@H](OC(C)=O)C[C@]4(C)[C@@H](O)CC[C@@H]34)[C@]21C
IC50 [5]: > 10 µM | solubility [6]: > 10000 µg/mL | IC50 [7]: > 200 µM | minimal effective dose [8]: 2.5 mg/kg | IC50 [9]: > 30 µM | IC50 [10]: 13 nM | Activity [11]: Active | minimal effective dose [12]: < 1.25 mg/kg | IC50 [13]: > 50 µM | Activity [14]: Active | IC50 [15]: 11 nM | IC50 (LNCaP): 389 nM | IC50 [16]: > 30 µM | IC50 [1]: 2920 nM | half-life [2]: 30 min | IC50 [17]: > 10 µM | IC50 [18]: 8 µM | IC50 [3]: 64 nM | clearance [19]: 50 mL/min/kg | IC50 [20]: > 40 µM | IC50 [21]: > 10 µM | IC50 [22]: > 10 µM | IC50 [23]: > 10 µM | Vd [24]: 0.7 L/kg | IC50 [25]: > 30 µM

CCN(/C=C1/C(=O)O[C@H](COC)[C@@]2(C)C1=C(O)C(=O)C1=C2[C@H](OC(C)=O)C[C@]2(C)[C@@H](O)CC[C@@H]12)CC
IC50 (LNCaP): 160 nM | IC50 [1]: 14000 nM | IC50 [3]: 382 nM | half-life [4]: 57 min

COC[C@H]1OC(=O)/C(=C/N2CCN(CCN3CCOCC3)CC2)C2=C(O)C(=O)C3=C([C@H](OC(C)=O)C[C@]4(C)[C@@H](O)CC[C@@H]34)[C@]21C
IC50 (LNCaP): 794 nM | IC50 [1]: 619 nM | IC50 [3]: 78 nM

CCN(/C=C1/C(=O)O[C@H](COC)[C@@]2(C)C1=C(O)C(=O)C1=C2[C@H](OC(C)=O)C[C@]2(C)[C@@H](O)CC[C@@H]12)CCCN(C)C
IC50 (LNCaP): 535 nM | IC50 [1]: 3570 nM | IC50 [3]: 12 nM

COC[C@H]1OC(=O)/C(=C/N2CCOCC2)C2=C(O)C(=O)C3=C([C@H](OC(C)=O)C[C@]4(C)[C@@H](O)CC[C@@H]34)[C@]21C
IC50 (LNCaP): 966 nM | IC50 [1]: 831 nM | IC50 [3]: 37 nM

COC[C@H]1OC(=O)/C(=C/N2CCN(CCCN3CCOCC3)CC2)C2=C(O)C(=O)C3=C([C@H](OC(C)=O)C[C@]4(C)[C@@H](O)CC[C@@H]34)[C@]21C
IC50 (LNCaP): 637 nM | IC50 [1]: 1200 nM | IC50 [3]: 45 nM

COC[C@H]1OC(=O)/C(=C/N(C)CCCN2CCN(C)CC2)C2=C(O)C(=O)C3=C([C@H](OC(C)=O)C[C@]4(C)[C@@H](O)CC[C@@H]34)[C@]21C
IC50 (LNCaP): 465 nM | IC50 [1]: 2330 nM | IC50 [3]: 10 nM

COC[C@H]1OC(=O)/C(=C/N(C)CC(O)CO)C2=C(O)C(=O)C3=C([C@H](OC(C)=O)C[C@]4(C)[C@@H](O)CC[C@@H]34)[C@]21C (stereo not given in full)
IC50 (LNCaP): 168 nM | IC50 [1]: 1870 nM | IC50 [3]: 199 nM

COC[C@H]1OC(=O)/C(=C/N(CCO)C(C)(C)C)C2=C(O)C(=O)C3=C([C@H](OC(C)=O)C[C@]4(C)[C@@H](O)CC[C@@H]34)[C@]21C
IC50 [5]: > 10 µM | IC50 [7]: > 200 µM | minimal effective dose [8]: 15 mg/kg | IC50 [9]: > 30 µM | minimal effective dose [12]: 7.5 mg/kg | IC50 [13]: > 50 µM | minimal effective dose [26]: 5 mg/kg | IC50 [27]: > 10 µM | IC50 (LNCaP): 128 nM | IC50 [16]: > 30 µM | IC50 [1]: 28600 nM | IC50 [17]: > 10 µM | IC50 [3]: 1110 nM | IC50 [20]: > 40 µM | IC50 [21]: > 10 µM | IC50 [22]: > 10 µM | IC50 [23]: > 10 µM | IC50 [25]: > 30 µM
